Data set [1] is described as follows: Toxicity in normotensive C57BL/6 mouse assessed as effect on cell number in aqueous humor outflow pathway at 5 mM administered topically as solution in PBS once daily as bolus dose to contralateral eye for 5 days by hematoxylin and eosin staining based transmission electron microscopic analysis. To be noted: in vivo, topical_or_ocular, 120 h, 5000 µM. Format: organism-based.

For data set [2], the system named is Mus musculus. The experiment in a line: Antiglaucoma activity in normotensive C57BL/6 mouse assessed as reduction in intraocular pressure at 5 mM administered topically as solution in PBS once daily as bolus dose to contralateral eye for 5 days followed by 5 mM sodium (3S,4R)-6-cyano-2,2-dimethyl-4-(2-oxopyrrolidin-1-yl)chroman-3-yl phosphate treatment for 5 days by tonometer. Format: functional. The essentials: (§1)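 C57BL/6 mice received sequential once-daily topical 5 µl boluses of 5 mM enantiomers dissolved in PBS to one eye, with vehicle to the contralateral eye. IOP was read by rebound tonometer in conscious mice at 1, 4 and 23 h post-dose, averaged, and expressed relative to the vehicle eye. n=10.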

A short description of data set [3]: Toxicity in normotensive C57BL/6 mouse assessed as effect on cell structure in aqueous humor outflow pathway at 5 mM administered topically as solution in PBS once daily as bolus dose to contralateral eye for 5 days by hematoxylin and eosin staining based transmission electron microscopic analysis. The format is organism-based. The note with it: in vivo, topical_or_ocular, 120 h, 5000 µM.

The test system of data set [4] is Mus musculus. The experiment in a line: Antiglaucoma activity in normotensive C57BL/6 mouse assessed as reduction in intraocular pressure at 5 mM compound solution in PBS administered topically once daily as bolus dose to one eye for 6 days measured up to 72 hrs post treatment by tonometer. The format is functional, organism-based. The essentials:
(§2)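 Mice received a 5 mM solution in PBS as a 5 µl topical bolus to one eye once daily for 6 days, with PBS to the contralateral eye. IOP was read by rebound tonometer in conscious mice at 1, 4 and 23 h post-dose and averaged. Values are expressed as treated minus control eye. Readings continued after treatment stopped. n=10 (days 1–9), n=6 (days 10–12).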

The test system of data set [5] is Mus musculus. Put plainly: Antiglaucoma activity in normotensive C57BL/6 mouse assessed as reduction in intraocular pressure at 5 mM compound solution in PBS administered topically once daily as bolus dose to one eye for 6 days measured up to 23 hrs post daily administration by tonometer. The format is functional. In short, it runs like this: as §2
Data set [6] has as its system Oryctolagus cuniculus. The experiment in a line: Antiglaucoma activity in normotensive Dutch-belted pigmented rabbit assessed as reduction in intraocular pressure at 5 mM administered topically as solution in PBS once daily as bolus dose to contralateral eye for 4 days pretreated with 2.5 mM compound for 4 days measured up to 23 hrs post daily administration by tonometer. The format is functional. In short, it runs like this: (§3)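 In normotensive Dutch-belted pigmented rabbits, a PBS solution was applied topically as a 50 µL bolus to one eye once daily: 2.5 mM for 4 days, then 5 mM for 4 days. IOP was measured at 1, 4 and 23 h after each dose and averaged. Values are the absolute difference between treated and control eyes (mmHg).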

Data set [7] concerns Oryctolagus cuniculus. Put plainly: Antiglaucoma activity in normotensive Dutch-belted pigmented rabbit assessed as reduction in intraocular pressure at 2.5 mM administered topically as solution in PBS once daily as bolus dose to contralateral eye for 4 days followed by 5 mM compound treatment for 4 days measured up to 23 hrs post daily administration by tonometer. The format is functional. In short, it runs like this: as §3

The subject of data set [8] is Mus musculus. The experiment in a line: Antiglaucoma activity in normotensive C57BL/6 mouse assessed as reduction in intraocular pressure at 2.5 mM compound solution in PBS administered topically once daily as bolus dose to contralateral eye for 7 days measured up to 23 hrs post daily administration by tonometer. Format: functional. In short, it runs like this:
(§4)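 C57BL/6 retired breeders (>7 months old) received a 5 µl bolus of 2.5 mM solution in PBS topically to one eye once daily for 7 consecutive days, with PBS to the contralateral eye. IOP was measured in conscious, non-anesthetized mice by hand-held rebound tonometer at 1, 4 and 23 h after dosing. Daily IOP is the mean of the three readings, expressed as treated minus vehicle eye (mm Hg). n=10 (days 1–10), n=6 after.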

Data set [9] can be described thus: Stability in D2O solution assessed as compound decomposition after 1 week by 1H NMR analysis. The format is physicochemical. To be noted: 168 h.
Data set [10] is described as follows: Stability in D2O solution assessed as compound decomposition after 1 week by 31P NMR analysis. Format: physicochemical. The note with it: 168 h.
Data set [11] has as its system Mus musculus. The experiment in a line: Antiglaucoma activity in normotensive C57BL/6 mouse assessed as reduction in intraocular pressure at 2.5 mM compound solution in PBS administered topically once daily as bolus dose to contralateral eye for 7 days measured up to 48 hrs after cessation of drug treatment by tonometer. The format is functional, organism-based. In short, it runs like this:
as §4

Data set [12] relates to Mus musculus. The experiment in a line: Antiglaucoma activity in normotensive C57BL/6 mouse assessed as reduction in intraocular pressure at 5 mM administered topically as solution in mixture of DMSO, cremophor EL and PBS once daily as bolus dose to contralateral eye for 5 days pretreated with 5 mM dexcromakalim for 6 days by tonometer. The format is functional. The essentials:
(§5)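 Following baseline IOP, C57BL/6 mice were dosed topically once daily with a 5 µl bolus to one eye. Dexromakalim was given for 6 days, then levromakalim for 5 days. Each was made as a 100 mM DMSO stock diluted to 5 mM with 10% cremophor EL in PBS. IOP was read by rebound tonometer versus the vehicle-treated contralateral eye.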

The nature of data set [13]: Toxicity in normotensive C57BL/6 mouse assessed as effect on cell structure in aqueous humor outflow pathway at 5 mM administered topically as solution in mixture of DMSO, cremophor EL and PBS once daily as bolus dose to contralateral eye for 5 days by hematoxylin and eosin staining based transmission electron microscopic analysis. The format is organism-based. The note with it: in vivo, topical_or_ocular, 120 h, 5000 µM.

The nature of data set [14]: Toxicity in normotensive C57BL/6 mouse assessed as effect on cell number in aqueous humor outflow pathway at 5 mM administered topically as solution in mixture of DMSO, cremophor EL and PBS once daily as bolus dose to contralateral eye for 5 days by hematoxylin and eosin staining based transmission electron microscopic analysis. The format is organism-based. The note with it: in vivo, topical_or_ocular, 120 h, 5000 µM.

Data set [15] in a line: Solubility in water at 10 mg/ml. Format: physicochemical. The note with it: buffer.
Data set [16] can be described thus: Stability of compound in D2O solution. The format is physicochemical.
A short description of data set [17]: Toxicity in normotensive C57BL/6 mouse assessed as effect on cell number in aqueous humor outflow pathway at 2.5 mM compound solution in PBS administered topically once daily as bolus dose to contralateral eye for 7 days by hematoxylin and eosin staining based transmission electron microscopic analysis. To be noted: in vivo, topical_or_ocular, 168 h, 2500 µM. The format is organism-based. In short, it runs like this: (§6)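 After once-daily topical dosing of C57BL/6 mice with 2.5 mM in PBS (5 µl), some animals were sacrificed. Aqueous outflow pathway tissues (trabecular meshwork, Schlemm's canal) were examined by hematoxylin and eosin stained sections and by transmission electron microscopy. Cell structure and number were compared with vehicle-treated eyes.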

Data set [18] is described as follows: Toxicity in normotensive C57BL/6 mouse assessed as alteration in morphology of aqueous humor outflow pathway at 2.5 mM compound solution in PBS administered topically once daily as bolus dose to contralateral eye for 7 days by hematoxylin and eosin staining based transmission electron microscopic analysis. Format: organism-based. To be noted: in vivo, topical_or_ocular, 168 h, 2500 µM. The essentials: as §6

The nature of data set [19]: Prodrug activation in buffer containing ZnCl2, MgCl2 and sodium glycine assessed as alkaline phosphatase (unknown origin)-mediated levcromakalim formation. The note with it: human.
Data set [20] concerns Mus musculus. The experiment in a line: Antiglaucoma activity in normotensive C57BL/6 mouse assessed as reduction in intraocular pressure at 5 mM administered topically as solution in PBS once daily as bolus dose to contralateral eye for 5 days pretreated with 5 mM sodium (3R,4S)-6-cyano-2,2-dimethyl-4-(2-oxopyrrolidin-1-yl)chroman-3-yl phosphate for 5 days by tonometer. The format is functional. The essentials: as §1

The nature of data set [21]: Toxicity in normotensive C57BL/6 mouse assessed as effect on cell structure in aqueous humor outflow pathway at 2.5 mM compound solution in PBS administered topically once daily as bolus dose to contralateral eye for 7 days by hematoxylin and eosin staining based transmission electron microscopic analysis. The format is organism-based. To be noted: in vivo, topical_or_ocular, 168 h, 2500 µM. In short, it runs like this:
as §6

A short description of data set [22]: Toxicity in normotensive C57BL/6 mouse assessed as effect on cell structure in aqueous humor outflow pathway at 5 mM administered topically as solution in mixture of DMSO, cremophor EL and PBS once daily as bolus dose to one eye for 6 days by hematoxylin and eosin staining based transmission electron microscopic analysis. The format is organism-based. To be noted: in vivo, topical_or_ocular, 144 h, 5000 µM.

The test system of data set [23] is Mus musculus. Put plainly: Antiglaucoma activity in normotensive C57BL/6 mouse assessed as reduction in intraocular pressure at 5 mM administered topically as solution in mixture of DMSO, cremophor EL and PBS once daily as bolus dose to one eye for 6 days followed by 5 mM levcromakalim treatment for 5 days by tonometer. The format is functional. The essentials: as §5

Data set [24] in a line: Toxicity in normotensive C57BL/6 mouse assessed as effect on cell number in aqueous humor outflow pathway at 5 mM administered topically as solution in mixture of DMSO, cremophor EL and PBS once daily as bolus dose to one eye for 6 days by hematoxylin and eosin staining based transmission electron microscopic analysis. Format: organism-based. The note with it: in vivo, topical_or_ocular, 144 h, 5000 µM.

The test system of data set [25] is Mus musculus. Put plainly: Antiglaucoma activity in normotensive C57BL/6 mouse assessed as reduction in intraocular pressure at 5 mM administered topically as solution in mixture of DMSO, cremophor EL and PBS once daily as bolus dose to one eye for 5 days measured up to 23 hrs post daily administration by tonometer. The format is functional. The essentials:
as §5

The structures appear in SMILES notation. Calls of active or inactive are those of the source. The rule behind the calls is not given here.

For `CC1(C)Oc2ccc(C#N)cc2[C@H](N2CCCC2=O)[C@H]1OP(=O)([O-])[O-].[Na+].[Na+]`, the results for the Activity entry (in data set [1]; with Mus musculus [2]; in [3]) were “Non-Toxic”, 0.14 mmHg and “Non-Toxic”, respectively.
Take `CC1(C)Oc2ccc(C(F)(F)F)cc2[C@@H](N2CCCC2=O)[C@@H]1OP(=O)([O-])[O-].[Na+].[Na+]`: the outcome with Mus musculus [4] was Active. Further, the results for the Activity in the data set with Mus musculus [5], in the data set with Oryctolagus cuniculus [6] and in the data set on Oryctolagus cuniculus [7] were 3.91 mmHg, 1.6 mmHg and 1.06 mmHg, respectively.
As for `CC1(C)Oc2ccc(C#N)cc2[C@@H](N2CCCC2=O)[C@@H]1OCOP(=O)([O-])[O-].[Na+].[Na+]` (racemic), in the data set with Mus musculus [8], the Activity is given as 1.81 mmHg. Moreover, the Stability entry in [9] and in [10] was “Stable” throughout.
Take `CC(C)C[C@H](NC(=O)CN)C(=O)O[C@H]1[C@H](N2CCCC2=O)c2cc(C#N)ccc2OC1(C)C`: the Activity in the data set on Mus musculus [5] worked out at 2.45 mmHg.
On the same count and under the same terms, in the case of `CC(C)C[C@@H](NC(=O)CN)C(=O)O[C@H]1[C@H](N2CCCC2=O)c2cc(C#N)ccc2OC1(C)C` it was 1.57 mmHg; in that of `CC(C)C[C@H](NC(=O)CN)C(=O)OCO[C@H]1[C@H](N2CCCC2=O)c2cc(C#N)ccc2OC1(C)C`, 1.93 mmHg.
Turning to `CC1(C)Oc2ccc(C#N)cc2[C@@H](N2CCCC2=O)[C@@H]1OP(=O)(O)O`, the result in the data set with Mus musculus [11] was inactive.
For `CC1(C)Oc2ccc(C#N)cc2[C@@H](N2CCCC2=O)[C@@H]1O` [LEVCROMAKALIM], the Activity with Mus musculus [12] is given as 3.37 mmHg; in [13], “Non-Toxic”; in [14], “Non-Toxic”.
As to `CC1(C)Oc2ccc(C#N)cc2[C@@H](N2CCCC2=O)[C@@H]1OP(=O)([O-])[O-].[Na+].[Na+]` (racemic), in data set [15], the solubility result is “Soluble”. Besides, the Activity in the data set on Mus musculus [8] is given as 2.5 mmHg. This compound also returned a Stability in data set [16] of more than 6 months.
Consider `CC1(C)Oc2ccc(C#N)cc2[C@@H](N2CCCC2=O)[C@@H]1OP(=O)([O-])[O-].[Na+].[Na+]`, for which the Activity in the data set on Mus musculus [8] is listed as 3.14 mmHg; in [17] it was “Non-Toxic”; in data set [18], “Non-Toxic”; in data set [1] it was “Non-Toxic”; in the data set with Mus musculus [20], 3.82 mmHg; in the data set with Oryctolagus cuniculus [6], 2.26 mmHg. Besides, the Activity is given as 2.02 mmHg in the data set with Oryctolagus cuniculus [7], “Non-Toxic” in data set [21] and “Non-Toxic” in data set [3]. Also, in [19], the Drug metabolism entry was “Metabolite_Detected”.
Consider `CC1(C)Oc2ccc(C#N)cc2[C@H](N2CCCC2=O)[C@H]1O` [(-)-CROMAKALIM], for which the results for the Activity entry (in data set [22]; in the data set with Mus musculus [23]; in data set [24]) were “Non-Toxic”, 0.73 mmHg and “Non-Toxic”, respectively.
As for `CC1(C)Oc2ccc(C#N)cc2[C@@H](N2CCCC2=O)[C@@H]1O` (racemic) [LEVCROMAKALIM], the Activity in the data set with Mus musculus [25] is 3.19 mmHg.

For the origin of these results see ChEMBL document CHEMBL4425134, “Analogs of the ATP-Sensitive Potassium (KATP) Channel Opener Cromakalim with in Vivo Ocular Hypotensive Activity” (J Med Chem, 2016).
